Measurements from ChEMBL document CHEMBL1126276, “Synthesis and antimalarial properties of 1-imino derivatives of 7-chloro-3-substituted-3,4-dihydro-1,9(2H,10H)-acridinediones and related structures” (J Med Chem, 1992).
Several values for one entry are separate records, joined by “and”; a condition that tells them apart may be missing. Identical values can stand only once.

Columns and labels:
Plasmodium berghei [1] = assay: (§1) Antimalarial activity in Plasmodium berghei infected mice (Mus musculus) after 80 mg/kg subcutaneous dose; format: functional
How it was run: (§2)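 […] in mice infected with a normal drug-sensitive P. berghei strain. Compound dissolved or suspended in sesame or peanut oil, given as a single subcutaneous dose 72 h postinfection.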

Plasmodium berghei [2] = assay: (§3) Antimalarial activity in Plasmodium berghei infected mice (Mus musculus) after 20 mg/kg subcutaneous dose; format: functional; how it was run: as §2
Plasmodium berghei [3] = assay: (§4) Antimalarial activity in Plasmodium berghei infected mice (Mus musculus) after 40 mg/kg subcutaneous dose; format: functional; how it was run: as §2
Plasmodium berghei [4] = assay: Antimalarial activity in Plasmodium berghei infected mice (Mus musculus) after 320 mg/kg subcutaneous dose; format: functional; how it was run: as §2
Plasmodium berghei [5] = assay: Antimalarial activity was measured against mice (Mus musculus) infected with Plasmodium berghei by subcutaneous administration of 640 mg/kg dose; format: organism-based; parameters: dose 640 mg/kg, route subcutaneous; conditions: in vivo, sc; how it was run: as §2
Plasmodium berghei [6] = assay: Antimalarial activity in Plasmodium berghei infected mice (Mus musculus) after subcutaneous 640 mg/kg dose; format: functional
How it was run: (§5)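 Normal drug-sensitive P. berghei strain in mice. Compound dissolved or suspended in sesame or peanut oil, given parenterally as a single subcutaneous dose 72 h postinfection.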

Plasmodium berghei [7] = assay: as §3; format: functional; how it was run: as §5; remark: listed apart in the source
Plasmodium berghei [8] = assay: as §1; format: functional; how it was run: as §5; remark: listed apart in the source
Plasmodium berghei [9] = assay: as §4; format: functional; how it was run: as §5; remark: listed apart in the source
Plasmodium berghei [10] = assay: Antimalarial activity in Plasmodium berghei infected mice (Mus musculus) after subcutaneous 320 mg/kg dose; format: functional; how it was run: as §5
Plasmodium berghei [11] = assay: Antimalarial activity in Plasmodium berghei infected mice (Mus musculus) after subcutaneous 160 mg/kg dose; format: functional; how it was run: as §5
Plasmodium berghei [12] = assay: Antimalarial activity in Plasmodium berghei infected mice (Mus musculus) after 160 mg/kg subcutaneous dose; format: functional; how it was run: as §2
Plasmodium berghei [13] = assay: Antimalarial activity Plasmodium berghei infected mice (Mus musculus) after 640 mg/kg subcutaneous dose; format: functional; how it was run: as §2

Row | SMILES | Delta mean survival time (Plasmodium berghei [1]) | Delta mean survival time (Plasmodium berghei [2]) | Delta mean survival time (Plasmodium berghei [3]) | Delta mean survival time (Plasmodium berghei [4]) | No. of toxic deaths (Plasmodium berghei [5]) | No. of cured mice (Plasmodium berghei [6]) | No. of cured mice (Plasmodium berghei [7]) | No. of cured mice (Plasmodium berghei [8]) | No. of cured mice (Plasmodium berghei [9]) | No. of cured mice (Plasmodium berghei [10]) | No. of cured mice (Plasmodium berghei [11]) | Delta mean survival time (Plasmodium berghei [12]) | Delta mean survival time (Plasmodium berghei [13]) | Delta mean survival time (Plasmodium berghei [3]; 40 mg/kg) | Delta mean survival time (Plasmodium berghei [1]; 80 mg/kg) | Delta mean survival time (Plasmodium berghei [2]; 20 mg/kg) | No. of cured mice (Plasmodium berghei [9]; 40 mg/kg)
1 | COc1ccccc1C1CC(=O)c2c(n(O)c3ccc(Cl)cc3c2=O)C1 (centres undefined) | 1.8 | 0.8 | 2.2 | 2.2 | 3 |  |  |  |  |  |  |  |  |  |  |  | 
2 | OCCNCC/N=C1\CC(c2ccc(Cl)cc2Cl)Cc2nc3ccc(Cl)cc3c(O)c21 (centres undefined) |  |  |  |  |  | 5 | 5 | 5 | 5 | 5 | 5 |  |  |  |  |  | 
3 | O=c1c2c(n(O)c3ccc(Cl)cc13)CC(c1ccc(Cl)c(Cl)c1)C/C2=N\CCCNCCO (centres undefined) | 7.9 | 2 | 6.6 | 11.6 |  | 5 |  | 1 |  | 4 | 3 | 9.6 |  |  |  |  | 
4 | O=C1CC(c2cccc(Br)c2)Cc2c1c(=O)c1cc(Cl)ccc1n2O (centres undefined) | 5.9 | 0.1 | 2.5 | 10.7 |  | 4 |  |  |  | 1 | 1 | 9.2 | 7.9 |  |  |  | 
5 | O=c1c2c(n(O)c3ccc(Cl)cc13)CC(c1ccc(C(F)(F)F)cc1)C/C2=N\CCCN1CCCCC1 (centres undefined) | 12 | 8.5 | 10 |  | 4 | 1 |  | 3 | 3 | 5 | 5 |  |  |  |  |  | 
6 | CC(C)CN(CC/N=C1\CC(c2ccc(Cl)c(Cl)c2)Cc2c1c(=O)c1cc(Cl)ccc1n2O)CC(C)C (centres undefined) | 6.3 | 3.6 | 5.3 | 13 |  | 5 |  | 1 | 1 | 1 | 2 | 9.7 |  |  |  |  | 
7 | CCN(CC)Cc1cccc(/N=C2\CC(c3ccc(Cl)c(Cl)c3)Cc3c2c(=O)c2cc(Cl)ccc2n3O)c1 (centres undefined) | 8 | 1.6 | 6.6 | 22.6 |  | 4 |  |  |  | 4 | 2 | 10.3 | 42.6 |  |  |  | 
8 | O=c1c2c(n(O)c3ccc(Cl)cc13)CC(c1cccc(C(F)(F)F)c1)C/C2=N\CCN1CCCC1 (centres undefined) | 8 |  | 6.6 |  | 1 | 4 |  |  |  | 5 | 4 | 9.6 |  |  |  |  | 
9 | CC1C(=O)c2c(nc3ccc(Cl)cc3c2O)CC1c1ccc(Cl)c(C(F)(F)F)c1 (centres undefined) | 1.1 | 0.9 | 0.7 | 5 |  | 2 |  |  |  | 1 | 1 | 1.5 | 5.7 |  |  |  | 
10 | CSc1ccc(C2C/C(=N\CCCN(C)C)c3c(nc4ccc(Cl)cc4c3O)C2)cc1 (centres undefined) | 4 | 2.8 | 3.4 | 12.8 | 1 | 4 |  | 1 |  | 3 | 1 | 9.8 |  |  |  |  | 
11 | CC1C(=O)c2c(n(O)c3ccc(Cl)cc3c2=O)CC1c1ccc(Cl)cc1Cl (centres undefined) |  | 10.7 |  |  |  | 5 | 2 | 5 | 5 | 5 | 5 |  |  |  |  |  | 
12 | COc1cc(C2C/C(=N\CCCN3CCCCC3)c3c(n(O)c4ccc(Cl)cc4c3=O)C2)cc(OC)c1OC (centres undefined) |  |  | 0.3 |  | 1 |  |  |  |  |  |  | 1.4 | 4.5 |  |  |  | 
13 | CCN(CC)CC(C)(C)C/N=C1\CC(c2ccc(Cl)c(Cl)c2)Cc2c1c(=O)c1cc(Cl)ccc1n2O (centres undefined) | 10.3 | 4 | 9.6 | 13.6 |  | 5 |  | 2 | 1 | 4 | 4 | 14.6 |  |  |  |  | 
14 | CN(C)CCC/N=C1\CC2(CCCCC2)Cc2nc3ccc(Cl)cc3c(O)c21 |  |  | 0.6 |  | 1 |  |  |  |  |  |  | 0 | 0.4 |  |  |  | 
15 | COCCC/N=C1\CC(c2cccc(C(F)(F)F)c2)Cc2c1c(=O)c1cc(Cl)ccc1n2O (centres undefined) |  |  |  | 13.8 |  | 5 |  | 1 |  | 3 | 1 | 5.1 |  |  |  |  | 
16 | CCCCCCC/N=C1\CC(c2ccc(C(F)(F)F)cc2)Cc2c1c(=O)c1cc(Cl)ccc1n2O (centres undefined) |  |  | 4.3 | 14.7 | 1 | 4 |  | 5 |  | 3 | 5 |  |  |  |  |  | 
17 | CC1C(=O)c2c(nc3ccc(Cl)cc3c2O)CC1c1ccc(Cl)cc1Cl (centres undefined) | 1.18 | 8.2 |  | 17 |  | 5 |  | 2 |  | 2 | 2 | 15 |  | 10 and 9.3 |  |  | 
18 | N=C1CC(c2ccc(C(F)(F)F)cc2)Cc2nc3ccc(Cl)cc3c(O)c21 (centres undefined) |  | 11.2 |  |  |  | 5 | 1 | 5 | 5 | 5 | 5 |  |  |  |  |  | 
19 | CN(C)CCC/N=C1/c2c([nH]c3ccc(Cl)cc3c2=O)CC(c2ccc(Cl)c(Cl)c2)C1Cc1ccccc1 (centres undefined) | 0.7 | -0.1 | 0.5 | 7.7 | 5 |  |  |  |  |  |  | 6.1 |  |  |  |  | 
20 | O=C1CC(c2ccc(C(F)(F)F)cc2)Cc2c1c(=O)c1cc(Cl)ccc1n2Cc1ccccc1 (centres undefined) |  |  | 0.2 |  | 1 |  |  |  |  |  |  | 0 | 0.3 |  |  |  | 
21 | CN(C)CCC/N=C1\CC(c2ccc(C(F)(F)F)cc2)Cc2nc3ccc(I)cc3c(O)c21 (centres undefined) |  |  | 3 |  | 1 | 1 |  |  |  |  | 2 | 7.3 | 14 |  |  |  | 
22 | CC1/C(=N\CCCN(C)C)c2c(nc3ccc(Cl)cc3c2O)CC1c1ccc(Cl)c(Cl)c1 (stereo in doubt) |  |  |  |  | 1 | 4 |  |  |  |  |  |  |  | 21 | 10.7 | 7.8 | 4
